# Measured values published in ChEMBL document CHEMBL1123853, “A novel class of cardiotonics. Synthesis and pharmacological properties of [4-(substituted-amino)phenyl]pyridazinones and related derivatives” (1987).
# How the values were obtained:
# [1] = organism: Canis familiaris; experiment: Positive inotropic in the isolated papillary muscle of the dog.; assay type: functional, Canis lupus familiaris
# Outline: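 Right ventricular anterior papillary muscle with septum, from mongrel dogs (7–12 kg, pentobarbital 30 mg/kg iv). It was perfused at about 100 mmHg via the septal artery with blood from a heparinized donor dog and paced at 120/min (1 ms pulses, about 1.5× threshold). Isometric tension was recorded. Saline solutions were injected intra-arterially, with amrinone as reference. ED15 (15% rise in developed tension) was taken from log dose-response curves. Results are mean ± SEM (n = 7) or mean ± range (n = 2).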
# [2] = tested on: Canis familiaris; experiment: Inotropic activity determined by evaluating the % change in Heart Rate (HR) at a dose of 100 ug/kg administered intravenously […]; assay type: functional, Canis lupus familiaris
# Outline: (§1)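 Mongrel dogs of either sex, 7–15 kg, anesthetized with sodium pentobarbital (30 mg/kg iv), open-chest, intubated and ventilated on room air. Compounds given intravenously. A femoral artery catheter with pressure transducer recorded SBP and DBP. dP/dtmax, right ventricular contractile force, cardiac output and heart rate were also recorded, as % change at each iv dose.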
# [3] = tested on: Canis familiaris; experiment: Inotropic activity determined by evaluating the % change in contractile force (CF) of right ventricle at a dose of 300 ug/kg administered intravenously […]; assay type: functional, Canis lupus familiaris, Heart right ventricle; outline: as §1
# [4] = tested on: Canis familiaris; experiment: Inotropic activity determined by evaluating the % change in Systolic Blood Pressure (SBP) at a dose of 1000 ug/kg administered intravenously […]; assay type: functional, Canis lupus familiaris, Muscle tissue; outline: as §1
# [5] = tested on: Canis familiaris; experiment: Inotropic activity determined by evaluating the % change in contractile force (CF) of right ventricle at a dose of 100 ug/kg administered intravenously […]; assay type: functional, Canis lupus familiaris, Heart right ventricle; outline: as §1
# [6] = tested on: Canis familiaris; experiment: Inotropic activity determined by evaluating the maximum rate of rise in left ventricular pressure at a dose of 300 ug/kg administered intravenously […]; assay type: functional, Canis lupus familiaris, Muscle tissue; outline: as §1
# [7] = tested on: Canis familiaris; experiment: Inotropic activity determined by evaluating the % change in Diastolic Blood Pressure (DBP) at a dose of 100 ug/kg administered intravenously […]; assay type: functional, Canis lupus familiaris; outline: as §1
# [8] = tested on: Canis familiaris; experiment: Inotropic activity determined by evaluating the % change in Systolic Blood Pressure (SBP) at a dose of 300 ug/kg administered intravenously […]; assay type: functional, Canis lupus familiaris, Muscle tissue; outline: as §1
# [9] = tested on: Canis familiaris; experiment: Inotropic activity determined by evaluating the % change in Systolic Blood Pressure (SBP) at a dose of 100 ug/kg administered intravenously […]; assay type: functional, Canis lupus familiaris, Muscle tissue; outline: as §1
# [10] = tested on: Canis familiaris; experiment: Inotropic activity determined by evaluating the % change in Diastolic Blood Pressure (DBP) at a dose of 1000 ug/kg administered intravenously […]; assay type: functional, Canis lupus familiaris; outline: as §1
# [11] = organism: Canis familiaris; experiment: Positive inotropic activity determined in the […](that produced 30% increase in dose- response curves [dP/dt(max)]); assay type: functional; settings: Canis lupus familiaris
# Outline: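 In the anesthetized open-chest dog (mongrel, 7–15 kg, pentobarbital 30 mg/kg iv, ventilated on room air), compounds were given intravenously and LV dP/dtmax was recorded. The dose giving a 30% rise in dP/dtmax was read from the dose-response curves. Results are mean ± SEM (n = 3) or mean ± range (n = 2).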
# [12] = tested on: Canis familiaris; experiment: Inotropic activity determined by evaluating the maximum rate of rise in left ventricular pressure at a dose of 100 ug/kg administered intravenously […]; assay type: functional, Canis lupus familiaris, Muscle tissue; outline: as §1
# [13] = tested on: Canis familiaris; experiment: Inotropic activity determined by evaluating the % change in contractile force (CF) of right ventricle at a dose of 1000 ug/kg administered intravenously […]; assay type: functional, Canis lupus familiaris, Heart right ventricle; outline: as §1
# [14] = tested on: Canis familiaris; experiment: Inotropic activity determined by evaluating the % change in Heart Rate (HR) at a dose of 1000 ug/kg administered intravenously […]; assay type: functional, Canis lupus familiaris; outline: as §1
# [15] = tested on: Canis familiaris; experiment: Inotropic activity determined by evaluating the % change in Diastolic Blood Pressure (DBP) at a dose of 300 ug/kg administered intravenously […]; assay type: functional, Canis lupus familiaris; outline: as §1
# [16] = tested on: Canis familiaris; experiment: Inotropic activity determined by evaluating the % change in Cardiac out put (CO)at a dose of 1000 ug/kg administered intravenously […]; assay type: functional, Canis lupus familiaris; outline: as §1
# [17] = tested on: Canis familiaris; experiment: Inotropic activity determined by evaluating the % change in Cardiac out put (CO)at a dose of 100 ug/kg administered intravenously […]; assay type: functional, Canis lupus familiaris; outline: as §1
# [18] = tested on: Canis familiaris; experiment: Inotropic activity determined by evaluating the maximum rate of rise in left ventricular pressure at a dose of 1000 ug/kg administered intravenously […]; assay type: functional, Canis lupus familiaris, Muscle tissue; outline: as §1
# [19] = tested on: Canis familiaris; experiment: Inotropic activity determined by evaluating the % change in Heart Rate (HR) at a dose of 300 ug/kg administered intravenously […]; assay type: functional, Canis lupus familiaris, Muscle tissue; outline: as §1
# [20] = tested on: Canis familiaris; experiment: Inotropic activity determined by evaluating the % change in Cardiac out put (CO)at a dose of 300 ug/kg administered intravenously […]; assay type: functional, Canis lupus familiaris; outline: as §1
# [21] = tested on: Canis familiaris; experiment: Inotropic activity determined by evaluating the maximum rate of rise in left ventricular pressure at a dose of 3 ug/kg administered intravenously […]; assay type: functional, Canis lupus familiaris, Muscle tissue; outline: as §1
# [22] = tested on: Canis familiaris; experiment: Inotropic activity determined by evaluating the % change in Systolic Blood Pressure (SBP) at a dose of 3 ug/kg administered intravenously […]; assay type: functional, Canis lupus familiaris, Muscle tissue; outline: as §1
# [23] = tested on: Canis familiaris; experiment: Inotropic activity determined by evaluating the maximum rate of rise in left ventricular pressure at a dose of 1 ug/kg administered intravenously […]; assay type: functional, Canis lupus familiaris, Muscle tissue; outline: as §1
# [24] = tested on: Canis familiaris; experiment: Inotropic activity determined by evaluating the % change in Systolic Blood Pressure (SBP) at a dose of 1 ug/kg administered intravenously […]; assay type: functional, Canis lupus familiaris, Muscle tissue; outline: as §1
# [25] = tested on: Canis familiaris; experiment: Inotropic activity determined by evaluating the % change in Systolic Blood Pressure (SBP) at a dose of 10 ug/kg administered intravenously […]; assay type: functional, Canis lupus familiaris; outline: as §1
# [26] = tested on: Canis familiaris; experiment: Inotropic activity determined by evaluating the % change in Heart Rate (HR) at a dose of 1 ug/kg administered intravenously […]; assay type: functional, Canis lupus familiaris; outline: as §1
# [27] = tested on: Canis familiaris; experiment: Inotropic activity determined by evaluating the % change in Diastolic Blood Pressure (DBP) at a dose of 10 ug/kg administered intravenously […]; assay type: functional, Canis lupus familiaris; outline: as §1
# [28] = tested on: Canis familiaris; experiment: Inotropic activity determined by evaluating the % change in Heart Rate (HR) at a dose of 10 ug/kg administered intravenously […]; assay type: functional, Canis lupus familiaris; outline: as §1
# [29] = tested on: Canis familiaris; experiment: Inotropic activity determined by evaluating the % change in Diastolic Blood Pressure (DBP) at a dose of 1 ug/kg administered intravenously […]; assay type: functional, Canis lupus familiaris; outline: as §1
# [30] = tested on: Canis familiaris; experiment: Inotropic activity determined by evaluating the % change in Diastolic Blood Pressure (DBP) at a dose of 3 ug/kg administered intravenously […]; assay type: functional, Canis lupus familiaris; outline: as §1
# [31] = tested on: Canis familiaris; experiment: Inotropic activity determined by evaluating the maximum rate of rise in left ventricular pressure at a dose of 10 ug/kg administered intravenously […]; assay type: functional, Canis lupus familiaris, Muscle tissue; outline: as §1
# [32] = tested on: Canis familiaris; experiment: Inotropic activity determined by evaluating the % change in contractile force (CF) of right ventricle at a dose of 10 ug/kg administered intravenously […]; assay type: functional, Canis lupus familiaris, Heart right ventricle; outline: as §1
# [33] = tested on: Canis familiaris; experiment: Inotropic activity determined by evaluating the % change in contractile force (CF) of right ventricle at a dose of 1 ug/kg administered intravenously […]; assay type: functional, Canis lupus familiaris, Heart right ventricle; outline: as §1
# [34] = tested on: Canis familiaris; experiment: Inotropic activity determined by evaluating the % change in contractile force (CF) of right ventricle at a dose of 3 ug/kg administered intravenously […]; assay type: functional, Canis lupus familiaris, Heart right ventricle; outline: as §1
# [35] = tested on: Canis familiaris; experiment: Inotropic activity determined by evaluating the % change in Cardiac out put (CO)at a dose of 10 ug/kg administered intravenously […]; assay type: functional, Canis lupus familiaris; outline: as §1
# [36] = tested on: Canis familiaris; experiment: Inotropic activity determined by evaluating the % change in Cardiac out put (CO)at a dose of 1 ug/kg administered intravenously […]; assay type: functional, Canis lupus familiaris; outline: as §1
# [37] = tested on: Canis familiaris; experiment: Inotropic activity determined by evaluating the % change in Cardiac out put (CO)at a dose of 3 ug/kg administered intravenously […]; assay type: functional, Canis lupus familiaris; outline: as §1
# [38] = tested on: Canis familiaris; experiment: Inotropic activity determined by evaluating the % change in Heart Rate (HR) at a dose of 3 ug/kg administered intravenously […]; assay type: functional, Canis lupus familiaris; outline: as §1
smiles,measurement,setting,value
Nc1cc(-c2ccncc2)c[nH]c1=O [INAMRINONE],ED15,[1],200 µg
same,Change of HR,[2],1.2%
same,Change of CF,[3],22.4%
same,Change of SBP,[4],-5.5%
same,Change of CF,[5],6.5%
same,dP/dt,[6],22.3%
same,Change of DBP,[7],-4.7%
same,Change of SBP,[8],-2.7%
same,Change of SBP,[9],-5%
same,Change of DBP,[10],-14.1%
same,ED30,[11],0.472 mg/kg
same,dP/dt,[12],6.7%
same,Change of CF,[13],79.7%
same,Change of HR,[14],8.1%
same,Change of DBP,[15],-4.1%
same,Change of CO,[16],36.5%
same,Change of CO,[17],1.9%
same,dP/dt,[18],54.8%
same,Change of HR,[19],3.8%
same,Change of CO,[20],15.6%
CC1CC(=O)NN=C1c1ccc(Nc2ccncc2)cc1.Cl (stereo not given),dP/dt,[21],19.5%
same,Change of SBP,[22],-14.1%
same,ED15,[1],1.5 µg
same,dP/dt,[23],8.1%
same,Change of SBP,[24],-4.7%
same,Change of SBP,[25],-23.6%
same,Change of HR,[26],3.4%
same,Change of DBP,[27],-31.4%
same,Change of HR,[28],25.1%
same,Change of DBP,[29],-7.3%
same,Change of DBP,[30],-21.2%
same,dP/dt,[31],58.4%
same,ED30,[11],0.0044 mg/kg
same,Change of CF,[32],61.5%
same,Change of CF,[33],7.9%
same,Change of CF,[34],22.7%
same,Change of CO,[35],24.5%
same,Change of CO,[36],5.1%
same,Change of CO,[37],11.7%
same,Change of HR,[38],15.8%
